In ChEMBL document CHEMBL1150564, “Isoterchebulin and 4,6-O-isoterchebuloyl-D-glucose, novel hydrolyzable tannins from Terminalia macroptera” (J Nat Prod, 2001):
≈ marks a conversion by molar mass, not a printed value. Calls of active or inactive are those of the source. No cut-off for these calls is given here.

Key:
[1] = test system: Bacillus subtilis; test: Antibacterial activity against Bacillus subtilis by microdilution assay; type: functional
Outline: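 Broth microdilution against B. subtilis, samples serially twofold diluted from a 1024 µg/mL start, two replicates per concentration. MIC recorded. Cefotaxim served as positive control. Afterwards, bacteria treated at the MIC were replated on drug-free HNB agar to tell bacteriostatic from bactericidal action.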

[2] = test system: Pseudomonas fluorescens; test: Antibacterial activity against Pseudomonas fluorescens at 1024 ug/ml; type: functional, organism-based
Outline: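 Broth microdilution against P. fluorescens, samples serially twofold diluted from a top concentration of 1024 µg/mL, two replicates per concentration. Cefotaxim served as positive control.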

[3] = test system: 5637; test: Cytotoxicity against human 5637 cells; type: functional; details: read-out: LC50 (the source's name)
[4] = Toxicity against Oreochromis mossambicus assessed as mortality at 50 ug/ml; type: organism-based; details: in vivo, read-out: Activity
Outline: (§1)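 Tilapia (Oreochromis mossambicus) exposed to the compound in water at 50 or 75 µg/mL. Read-out is percent fish mortality.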

[5] = test system: Caenorhabditis elegans; test: Nematicidal activity against Caenorhabditis elegans at 100 ug/ml; type: functional, organism-based
Outline: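 Caenorhabditis elegans exposed to compound at 50 and 100 µg/mL (n = 60, two replicates per concentration). Scored by increase in worm number and worm movement, graded on a + scale. Pyrantel embonate at 50 µg/mL served as positive control.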

[6] = Toxicity against Oreochromis mossambicus assessed as mortality at 75 ug/ml; type: organism-based; details: in vivo, read-out: Activity; outline: as §1
[7] = test system: Biomphalaria glabrata; test: Molluscicidal activity against Biomphalaria glabrata; type: functional

| Compound | MIC [1] | Activity [2] | also measured |
| --- | --- | --- | --- |
| O=C(OC[C@H]1OC(O)[C@H](O)[C@@H](O)[C@@H]1OC(=O)c1cc(O)c(O)c(O)c1-c1c(O)c(O)c2oc(=O)c3cc(O)c(O)c4oc(=O)c1c2c43)c1cc(O)c(O)c(O)c1 (stereo partly drawn) [TERFLAVIN B] | 64 µg/mL (≈ 81.6 µM) | inactive | – |
| O=C(OC[C@H]1OC(O)[C@@H]2OC(=O)c3cc(O)c(O)c(O)c3-c3c(cc(O)c(O)c3O)C(=O)O[C@H]2[C@@H]1OC(=O)c1cc(O)c(O)c(O)c1-c1c(O)c(O)c2oc(=O)c3cc(O)c(O)c4oc(=O)c1c2c43)c1cc(O)c(O)c(O)c1 (stereo partly drawn) [TERFLAVIN A] | 64 µg/mL (≈ 58.9 µM) | inactive | – |
| O=C(O[C@H]1C(O)O[C@@H]2COC(=O)c3cc(O)c(O)c(O)c3-c3c(O)c(O)c4oc(=O)c5c(c(O)c(O)c6oc(=O)c3c4c65)-c3c(cc(O)c(O)c3O)C(=O)O[C@H]2[C@@H]1O)c1cc(O)c(O)c(O)c1 (stereo partly drawn) | 8 µg/mL (≈ 8.56 µM) | inactive | – |
| O=C1O[C@H]2[C@H](O)[C@@H](CO)OC(O)[C@@H]2OC(=O)c2cc(O)c(O)c(O)c2-c2c1cc(O)c(O)c2O (stereo partly drawn) | – | inactive | Activity [1]: inactive; CC50 [3]: 84.7 µM |
| [H][C@@]12COC(=O)c3cc(O)c(O)c(O)c3Oc3c(O)cc4c(=O)oc5c(O)c(O)c(c6c(=O)oc3c4c56)-c3c(cc(O)c(O)c3O)C(=O)O[C@@]1([H])[C@H](O)[C@@H](O)C(O)O2 (stereo partly drawn) | 8 µg/mL (≈ 10.2 µM) | – | – |
| O=C1OC[C@H]2OC(O)[C@H](O)[C@@H](O)[C@@H]2OC(=O)c2cc(O)c(O)c(O)c2-c2c(O)c(O)c3oc(=O)c4cc(O)c(c5oc(=O)c2c3c54)Oc2c1cc(O)c(O)c2O (stereo partly drawn) | – | inactive | – |
| O=C1O[C@@H]2[C@@H](OC(=O)c3cc(O)c(O)c(O)c3-c3c1cc(O)c(O)c3O)[C@H](O)O[C@@H]1COC(=O)c3cc(O)c(O)c(O)c3-c3c(O)c(O)c4oc(=O)c5c(c(O)c(O)c6oc(=O)c3c4c65)-c3c(cc(O)c(O)c3O)C(=O)O[C@@H]21 [PUNICALAGIN] | 32 µg/mL (≈ 29.5 µM) | inactive | – |
| O=C1O[C@H]([C@@H]2OC(=O)c3cc(O)c(O)c(O)c3-c3c(O)c(O)c4oc(=O)c5c(c(O)c(O)c6oc(=O)c3c4c65)-c3c(cc(O)c(O)c3O)C(=O)OC[C@H]2O)[C@@H]2OC(=O)c3c(c(O)c(O)c(O)c3[C@H]2O)-c2c1cc(O)c(O)c2O [PUNICACORTEIN C] | 16 µg/mL (≈ 14.8 µM) | inactive | CC50 [3]: 41.4 µM |
| CO/N=C(\C(=O)N[C@@H]1C(=O)N2C(C(=O)O)=C(COC(C)=O)CS[C@H]12)c1csc(N)n1 [CEFOTAXIME] | 2 µg/mL (≈ 4.39 µM) | – | – |
| [H][C@@]12OC(=O)c3cc(O)c(O)c(O)c3-c3c(O)c(O)c4oc(=O)c5cc(O)c(c6oc(=O)c3c4c65)Oc3c(cc(O)c(O)c3O)C(=O)OC[C@@]1([H])OC(O)[C@]1([H])OC(=O)c3cc(O)c(O)c(O)c3-c3c(cc(O)c(O)c3O)C(=O)O[C@@]21[H] (stereo partly drawn) [ISOTERCHEBULIN] | 8 µg/mL (≈ 7.38 µM) | inactive | mortality at 50 ug/ml [4]: 10%; Activity [5]: Active; mortality at 75 ug/ml [6]: 10%; LC100 [7]: 60 µg/mL |
